ChEMBL document CHEMBL4145448, “Broad activity of diphenyleneiodonium analogues against Mycobacterium tuberculosis, malaria parasites and bacterial pathogens” (Eur J Med Chem, 2018)

Tests used:
[1] = Selectivity index, ratio of CC50 for human HepG2 cells in presence of 1% FBS to MIC for Pseudomonas aeruginosa QLD PSA 1; format: toxicity; details: read-out: Selectivity Index
Outline: (§1)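 Selectivity index is CC50 (1% FBS) divided by MIC. […] They then got compound at 300 to 0.14 µM (3-fold steps) for 24 h at 37 °C, 5% CO2. Resazurin (10 µM, 2 h) was read at ex/em 560/590 in duplicate wells. For MIC, CLSI broth microdilution was run in CaMHB with ~10^6 cfu/mL inoculum and 0–128 µM compound.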

[2] = Selectivity index, ratio of CC50 for human HepG2 cells in presence of 1% FBS to MIC for vancomycin-intermediate Staphylococcus aureus ATCC 700698; format: toxicity; details: read-out: Selectivity Index; outline: as §1
Acinetobacter baumannii [3] = assay: Antibacterial activity against Acinetobacter baumannii ATCC 19606 col10 after 18 hrs by broth microdilution method; format: functional; details: ATCC 19606 = CIP 70.34 = JCM 6841 col10, 18 h
Outline: (§2)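 Broth microdilution per CLSI in cation-adjusted Mueller-Hinton broth. 100 µL inoculum (~10^6 cfu/mL in CaMHB) mixed with 100 µL CaMHB containing compound, 0 to 128 µM. Incubated 18 h at 37 °C. MIC taken as the lowest concentration with no visible growth. Polymyxin B served as positive control. Isolates were stored at -80 °C in tryptone soy broth with 20% glycerol.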

[4] = Selectivity index, ratio of CC50 for human HepG2 cells in presence of 1% FBS to MIC for vancomycin-resistant Staphylococcus aureus ATCC 700699; format: toxicity; details: read-out: Selectivity Index; outline: as §1
[5] = system: Mycobacterium tuberculosis; assay: Antimycobacterial activity against Mycobacterium tuberculosis H37Rv ATCC 25618 after 7 days by resazurin dye based assay; format: functional; details: H37Rv ATCC 25618, 168 h
Outline: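 H37Rv grown at 37 °C in 7H9 with 10% ADC, 0.5% glycerol and 0.02% tyloxapol. Compounds serially diluted in water, 0 to 10 µM, in triplicate. Culture adjusted to OD600 0.001 and incubated 7 days at 37 °C. Resazurin (0.05% w/v) added for 4-24 h and fluorescence read at 590 nm. MIC is the lowest concentration giving complete growth inhibition versus untreated. Rifampicin served as control.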

[6] = Selectivity index, ratio of CC50 for human HepG2 cells in presence of 1% FBS to MIC for Klebsiella pneumoniae isolate M320445; format: toxicity; details: read-out: Selectivity Index
[7] = Selectivity index, ratio of CC50 for human HepG2 cells in presence of 1% FBS to MIC for Escherichia coli N11281; format: toxicity; details: read-out: Selectivity Index
[8] = Selectivity index, ratio of CC50 for human HepG2 cells in presence of 1% FBS to MIC for vancomycin-resistant Enterococcus faecium ATCC 700221; format: toxicity; details: read-out: Selectivity Index; outline: as §1
Pseudomonas aeruginosa [9] = assay: Antibacterial activity against Pseudomonas aeruginosa isolate M146201 after 18 hrs by broth microdilution method; format: functional; details: isolate M146201, 18 h; outline: as §2
Staphylococcus aureus [10] = assay: Antibacterial activity against methicillin-resistant Staphylococcus aureus ATCC 43300 after 18 hrs by broth microdilution method; format: functional; details: ATCC 43300, 18 h; outline: as §2
[11] = Selectivity index, ratio of CC50 for human HepG2 cells in presence of 1% FBS to MIC for Acinetobacter baumannii ATCC 19606 col10; format: toxicity; details: read-out: Selectivity Index
Acinetobacter baumannii [12] = assay: Antibacterial activity against Acinetobacter baumannii isolate 246-01-C after 18 hrs by broth microdilution method; format: functional; outline: as §2
[13] = Selectivity index, ratio of CC50 for human HepG2 cells in presence of 1% FBS to MIC for Acinetobacter baumannii isolate 07AC-336; format: toxicity; details: read-out: Selectivity Index
Klebsiella pneumoniae [14] = assay: Antibacterial activity against Klebsiella pneumoniae isolate 248-33-D after 18 hrs by broth microdilution method; format: functional; outline: as §2
Pseudomonas aeruginosa [15] = assay: Antibacterial activity against Pseudomonas aeruginosa isolate 18878B klon 1 after 18 hrs by broth microdilution method; format: functional; details: isolate 18878B klon 1, 18 h; outline: as §2
[16] = Selectivity index, ratio of CC50 for human HepG2 cells in presence of 1% FBS to MIC for Acinetobacter baumannii ATCC 19606; format: toxicity; details: read-out: Selectivity Index
Staphylococcus aureus [17] = assay: Antibacterial activity against vancomycin-intermediate Staphylococcus aureus ATCC 700698 after 18 hrs by broth microdilution method; format: functional; details: ATCC 700698, 18 h; outline: as §2
[18] = Selectivity index, ratio of CC50 for human HepG2 cells in presence of 1% FBS to MIC for Klebsiella pneumoniae isolate 224-11-C; format: toxicity; details: read-out: Selectivity Index
Klebsiella pneumoniae [19] = assay: Antibacterial activity against Klebsiella pneumoniae isolate 1 after 18 hrs by broth microdilution method; format: functional; details: isolate 1, 18 h; outline: as §2
[20] = Selectivity index, ratio of CC50 for human HepG2 cells in presence of 1% FBS to MIC for Klebsiella pneumoniae ATCC 13883; format: toxicity; details: read-out: Selectivity Index
Acinetobacter baumannii [21] = assay: Antibacterial activity against Acinetobacter baumannii ATCC 17978 after 18 hrs by broth microdilution method; format: functional; details: ATCC 17978, 18 h; outline: as §2
[22] = Selectivity index, ratio of CC50 for human HepG2 cells in presence of 1% FBS to MIC for Acinetobacter baumannii ATCC 17978 col10; format: toxicity; details: read-out: Selectivity Index
Pseudomonas aeruginosa [23] = assay: Antibacterial activity against Pseudomonas aeruginosa QLD PSA 1 after 18 hrs by broth microdilution method; format: functional; details: QLD PSA 1, 18 h; outline: as §2
Acinetobacter baumannii [24] = assay: Antibacterial activity against Acinetobacter baumannii ATCC 19606 after 18 hrs by broth microdilution method; format: functional; details: ATCC 19606 = CIP 70.34 = JCM 6841, 18 h; outline: as §2
[25] = Selectivity index, ratio of CC50 for human HepG2 cells in presence of 1% FBS to MIC for Klebsiella pneumoniae isolate 1; format: toxicity; details: read-out: Selectivity Index
Klebsiella pneumoniae [26] = assay: Antibacterial activity against Klebsiella pneumoniae isolate M320445 after 18 hrs by broth microdilution method; format: functional; details: isolate M320445, 18 h; outline: as §2
Acinetobacter baumannii [27] = assay: Antibacterial activity against Acinetobacter baumannii isolate 07AC-336 after 18 hrs by broth microdilution method; format: functional; details: isolate 07AC-336, 18 h; outline: as §2
Staphylococcus aureus [28] = assay: Antibacterial activity against vancomycin-resistant Staphylococcus aureus ATCC 700699 after 18 hrs by broth microdilution method; format: functional; details: ATCC 700699, 18 h; outline: as §2
Enterococcus faecium = assay: Antibacterial activity against vancomycin-resistant Enterococcus faecium ATCC 700221 after 18 hrs by broth microdilution method; format: functional; details: ATCC 700221, 18 h; outline: as §2
Escherichia coli = assay: Antibacterial activity against Escherichia coli N4149 after 18 hrs by broth microdilution method; format: functional; details: N4149, 18 h; outline: as §2
Acinetobacter baumannii [29] = assay: Antibacterial activity against Acinetobacter baumannii ATCC 17978 col10 after 18 hrs by broth microdilution method; format: functional; details: ATCC 17978 col10, 18 h; outline: as §2
[30] = Selectivity index, ratio of CC50 for human HepG2 cells in presence of 1% FBS to MIC for Escherichia coli N2381; format: toxicity; details: read-out: Selectivity Index
[31] = Selectivity index, ratio of CC50 for human HepG2 cells in presence of 1% FBS to MIC for Pseudomonas aeruginosa ATCC 27853; format: toxicity; details: read-out: Selectivity Index; outline: as §1
[32] = Selectivity index, ratio of CC50 for human HepG2 cells in presence of 1% FBS to MIC for Acinetobacter baumannii ATCC 17978; format: toxicity; details: read-out: Selectivity Index

SMILES | selectivity ratio [1] | selectivity ratio [2] | MIC (Acinetobacter baumannii [3]) | selectivity ratio [4] | MIC [5] | selectivity ratio [6] | selectivity ratio [7] | selectivity ratio [8] | MIC (Pseudomonas aeruginosa [9]) | MIC (Staphylococcus aureus [10]) | selectivity ratio [11] | MIC (Acinetobacter baumannii [12]) | selectivity ratio [13] | MIC (Klebsiella pneumoniae [14]) | MIC (Pseudomonas aeruginosa [15]) | selectivity ratio [16] | MIC (Staphylococcus aureus [17]) | selectivity ratio [18] | MIC (Klebsiella pneumoniae [19]) | selectivity ratio [20] | also measured
Fc1ccc2c(c1)[I+]c1ccccc1-2 | 0.66 | 0.66 | 2.2 µM | 0.66 | 0.29 µM | 0.16 | 0.08 | 2.6 | 2.2 µM | 2.2 µM | 2.6 | 4.5 µM | 0.66 | 36 µM | 1.1 µM | 2.6 | 8.9 µM | 0.08 | 72 µM | 0.16 | MIC (Acinetobacter baumannii [21]): 1.1 µM; selectivity ratio [22]: 11; MIC (Pseudomonas aeruginosa [23]): 8.9 µM; MIC (Acinetobacter baumannii [24]): 4.5 µM; selectivity ratio [25]: 0.08; MIC (Klebsiella pneumoniae [26]): 36 µM; MIC (Acinetobacter baumannii [27]): 8.9 µM; MIC (Staphylococcus aureus [28]): 8.9 µM; MIC (Enterococcus faecium): 2.2 µM; MIC (Escherichia coli): 18 µM; MIC (Acinetobacter baumannii [29]): 0.56 µM; selectivity ratio [30]: 0.08; selectivity ratio [31]: 0.66; selectivity ratio [32]: 5.3
COc1cccc2c1-c1ccccc1[I+]2 | > 0.55 | 1.1 | 17 µM | 1.1 | 4.4 µM | 0.55 | > 0.55 | 4.4 | > 70 µM | 35 µM | 2.2 | 70 µM | 0.55 | > 70 µM | 70 µM | 1.1 | 35 µM | > 0.55 | > 70 µM | > 0.55 | MIC (Acinetobacter baumannii [21]): 35 µM; selectivity ratio [22]: 1.1; MIC (Pseudomonas aeruginosa [23]): > 70 µM; MIC (Acinetobacter baumannii [24]): 35 µM; selectivity ratio [25]: > 0.55; MIC (Klebsiella pneumoniae [26]): 70 µM; MIC (Acinetobacter baumannii [27]): 70 µM; MIC (Staphylococcus aureus [28]): 35 µM; MIC (Enterococcus faecium): 8.7 µM; MIC (Escherichia coli): > 70 µM; MIC (Acinetobacter baumannii [29]): 35 µM; selectivity ratio [30]: 0.55; selectivity ratio [31]: > 0.55; selectivity ratio [32]: 1.1
COc1ccc2c(c1)[I+]c1ccccc1-2 | 0.11 | 0.78 | 2.2 µM | 0.78 | 0.28 µM | 0.11 | > 0.11 | 1.6 | 70 µM | 4.4 µM | 3.1 | 35 µM | > 0.11 | > 70 µM | 18 µM | 0.39 | 8.7 µM | > 0.11 | > 70 µM | > 0.11 | MIC (Acinetobacter baumannii [21]): 18 µM; selectivity ratio [22]: 3.1; MIC (Pseudomonas aeruginosa [23]): 70 µM; MIC (Acinetobacter baumannii [24]): 18 µM; selectivity ratio [25]: > 0.11; MIC (Klebsiella pneumoniae [26]): 70 µM; MIC (Acinetobacter baumannii [27]): > 70 µM; MIC (Staphylococcus aureus [28]): 8.7 µM; MIC (Enterococcus faecium): 4.4 µM; MIC (Escherichia coli): > 70 µM; MIC (Acinetobacter baumannii [29]): 2.2 µM; selectivity ratio [30]: 0.21; selectivity ratio [31]: > 0.11; selectivity ratio [32]: 0.39
COc1ccc2c(c1)-c1ccccc1[I+]2 | 0.29 | 0.58 | 8.7 µM | 0.58 | 1.1 µM | 0.29 | > 0.29 | 4.6 | 70 µM | 18 µM | 2.3 | 35 µM | 0.29 | > 70 µM | 35 µM | 0.58 | 35 µM | > 0.29 | > 70 µM | 0.29 | MIC (Acinetobacter baumannii [21]): 18 µM; selectivity ratio [22]: 4.6; MIC (Pseudomonas aeruginosa [23]): 70 µM; MIC (Acinetobacter baumannii [24]): 35 µM; selectivity ratio [25]: > 0.29; MIC (Klebsiella pneumoniae [26]): 70 µM; MIC (Acinetobacter baumannii [27]): 70 µM; MIC (Staphylococcus aureus [28]): 35 µM; MIC (Enterococcus faecium): 4.4 µM; MIC (Escherichia coli): > 70 µM; MIC (Acinetobacter baumannii [29]): 4.4 µM; selectivity ratio [30]: > 0.29; selectivity ratio [31]: > 0.29; selectivity ratio [32]: 1.2
